Square brackets hold non-standard residues; d marks the D form. Peptide text beside a SMILES is read from it.
What was measured:
U87MG cells = U87MG cells (Homo sapiens, UniProt P05106+P06756); test: Confocal cellular uptake of peptide-RhB conjugates; type: cell-based; conditions: confocal imaging, incubation up to 4 h
Summary of the method: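 Cells were seeded on confocal dishes at 3×10^5 per well and left 24 h to attach. Cells were washed three times with PBS (pH 7.4), imaged by laser confocal microscopy, and uptake at 2 h was quantified as mean fluorescence intensity.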

U87MG-tumor-bearing mice = test: In vivo antitumor study of peptide-Dox conjugates; set-up: species or system nude mice
Summary of the method: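 Female nude mice aged 6–7 weeks were inoculated s.c. in the axillary fossa with 1×10^7 U87MG cells. On day 7 they were split into five groups of 10. Saline, free Dox or peptide-Dox conjugates were given i.v. via the tail vein every other day for 7 doses, each equal to 5 mg/kg Dox. Body weight and caliper tumor volume, V = π/6·length·width², were recorded, along with survival.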

αvβ3 integrin = αvβ3 integrin (Homo sapiens, UniProt P05106+P06756); test: MicroScale Thermophoresis; type: binding
[1] = system: U87MG, MDA-MB-231, HepG2 and L02 cells; test: Transwell cell migration assay; type: cell-based, Human; conditions: peptides 40μM for 24 h, transwell 12 hours
Summary of the method: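 Cells at 60–70% confluence in 6-well plates were exposed to peptides (40 μM) for 24 h. They were then detached and 5×10^5 cells placed in transwell upper chambers, in triplicate, over DMEM + 10% FBS. After 12 h, unmigrated cells were swabbed off. Membranes were fixed in methanol and stained with 0.1% crystal violet, 30 min each. The dye was eluted with 33% acetic acid and read at OD570. % migration = treated/control OD570 × 100.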

[2] = system: p-FAK, p-PI3K, p-Ras in U87MG cells; test: Western blot of αvβ3 downstream signalling; type: cell-based, Human; conditions: 64μg /mL for 48 h

Sequence of αvβ3 integrin (P06756 31-889): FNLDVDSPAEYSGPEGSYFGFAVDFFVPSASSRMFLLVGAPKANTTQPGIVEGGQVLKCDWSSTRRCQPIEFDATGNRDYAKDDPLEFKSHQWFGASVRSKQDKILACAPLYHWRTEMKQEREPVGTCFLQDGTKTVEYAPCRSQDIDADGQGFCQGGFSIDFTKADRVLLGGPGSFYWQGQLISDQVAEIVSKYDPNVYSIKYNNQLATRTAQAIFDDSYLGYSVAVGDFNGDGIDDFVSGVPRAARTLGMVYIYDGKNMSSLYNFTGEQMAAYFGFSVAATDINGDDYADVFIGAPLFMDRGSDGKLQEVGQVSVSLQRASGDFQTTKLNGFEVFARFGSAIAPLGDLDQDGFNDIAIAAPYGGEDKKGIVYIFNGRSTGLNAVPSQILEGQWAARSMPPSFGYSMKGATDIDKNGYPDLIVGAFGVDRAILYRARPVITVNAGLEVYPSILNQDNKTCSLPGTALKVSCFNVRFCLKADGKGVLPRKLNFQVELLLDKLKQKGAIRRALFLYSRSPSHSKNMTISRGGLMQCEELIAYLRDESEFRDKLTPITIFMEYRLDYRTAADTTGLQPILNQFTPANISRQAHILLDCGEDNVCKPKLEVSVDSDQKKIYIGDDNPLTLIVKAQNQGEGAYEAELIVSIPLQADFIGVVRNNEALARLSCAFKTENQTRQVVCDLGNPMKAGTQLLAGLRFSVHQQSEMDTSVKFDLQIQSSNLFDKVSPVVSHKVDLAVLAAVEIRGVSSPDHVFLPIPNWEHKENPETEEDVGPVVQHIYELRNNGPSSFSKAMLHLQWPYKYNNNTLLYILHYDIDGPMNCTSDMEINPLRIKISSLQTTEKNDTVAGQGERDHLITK
Sequence of αvβ3 integrin (P06756 891-1048): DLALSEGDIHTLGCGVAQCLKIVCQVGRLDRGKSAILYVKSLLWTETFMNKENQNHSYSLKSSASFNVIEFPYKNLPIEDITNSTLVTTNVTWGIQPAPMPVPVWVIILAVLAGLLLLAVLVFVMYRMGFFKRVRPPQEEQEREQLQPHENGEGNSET
Sequence of αvβ3 integrin (P05106 27-788): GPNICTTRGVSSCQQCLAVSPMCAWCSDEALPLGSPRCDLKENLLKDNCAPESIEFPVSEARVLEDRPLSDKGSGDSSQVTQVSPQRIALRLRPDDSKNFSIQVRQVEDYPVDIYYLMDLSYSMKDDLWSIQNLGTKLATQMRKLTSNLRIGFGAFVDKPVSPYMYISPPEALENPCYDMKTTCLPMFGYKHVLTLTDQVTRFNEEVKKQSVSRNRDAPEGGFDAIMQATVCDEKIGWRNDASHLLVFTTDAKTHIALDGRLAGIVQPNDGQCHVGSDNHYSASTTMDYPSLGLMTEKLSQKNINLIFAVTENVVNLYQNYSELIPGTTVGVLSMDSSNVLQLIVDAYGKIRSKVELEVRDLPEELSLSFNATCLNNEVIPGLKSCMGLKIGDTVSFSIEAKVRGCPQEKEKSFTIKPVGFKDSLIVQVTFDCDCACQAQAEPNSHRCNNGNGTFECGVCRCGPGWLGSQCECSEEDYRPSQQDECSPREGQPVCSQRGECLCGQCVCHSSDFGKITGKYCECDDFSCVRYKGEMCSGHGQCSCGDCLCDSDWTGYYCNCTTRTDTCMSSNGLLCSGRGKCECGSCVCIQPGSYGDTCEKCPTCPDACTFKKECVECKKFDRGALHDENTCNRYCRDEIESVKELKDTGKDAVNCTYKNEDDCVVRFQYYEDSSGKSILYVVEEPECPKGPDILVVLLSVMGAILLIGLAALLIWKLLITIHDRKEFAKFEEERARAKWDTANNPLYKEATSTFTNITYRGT
Sequence of U87MG cells (P06756 31-1048): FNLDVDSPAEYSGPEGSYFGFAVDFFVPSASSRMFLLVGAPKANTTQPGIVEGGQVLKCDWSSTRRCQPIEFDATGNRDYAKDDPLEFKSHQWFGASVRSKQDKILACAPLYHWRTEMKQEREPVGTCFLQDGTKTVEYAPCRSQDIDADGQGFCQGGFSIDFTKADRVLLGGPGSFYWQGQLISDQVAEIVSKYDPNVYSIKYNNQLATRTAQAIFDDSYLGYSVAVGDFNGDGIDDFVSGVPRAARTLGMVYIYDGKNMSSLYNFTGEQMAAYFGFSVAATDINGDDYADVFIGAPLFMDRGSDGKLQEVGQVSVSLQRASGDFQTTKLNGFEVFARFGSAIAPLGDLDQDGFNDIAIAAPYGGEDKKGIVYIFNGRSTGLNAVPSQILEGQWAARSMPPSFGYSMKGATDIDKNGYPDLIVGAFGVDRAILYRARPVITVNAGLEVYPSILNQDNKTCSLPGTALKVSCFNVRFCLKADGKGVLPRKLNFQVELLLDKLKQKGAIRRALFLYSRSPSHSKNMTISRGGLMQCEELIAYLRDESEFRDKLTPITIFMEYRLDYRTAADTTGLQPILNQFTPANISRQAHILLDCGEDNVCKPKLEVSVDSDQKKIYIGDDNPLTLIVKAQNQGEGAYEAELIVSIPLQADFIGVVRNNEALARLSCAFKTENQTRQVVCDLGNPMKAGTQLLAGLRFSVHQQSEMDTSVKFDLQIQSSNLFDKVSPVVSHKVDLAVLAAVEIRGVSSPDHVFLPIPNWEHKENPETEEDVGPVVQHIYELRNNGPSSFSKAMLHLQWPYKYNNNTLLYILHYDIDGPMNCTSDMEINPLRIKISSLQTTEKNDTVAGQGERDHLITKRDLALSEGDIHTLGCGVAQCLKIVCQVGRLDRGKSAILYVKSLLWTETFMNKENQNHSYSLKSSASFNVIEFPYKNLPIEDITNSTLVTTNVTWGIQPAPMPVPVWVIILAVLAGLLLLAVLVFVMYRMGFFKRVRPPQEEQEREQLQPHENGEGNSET
Sequence of U87MG cells (P05106 27-788): as the sequence (P05106 27-788) above

**Q.** Which “cellular uptake (RhB fluorescence)” value (U87MG cells) does the source give for `CCN(CC)c1ccc2c(-c3ccccc3C(=O)O)c3ccc(=[N+](CC)CC)cc-3oc2c1` [RhB, Rhodamine B] here?
**A.** The value was “no fluorescence was observed”.

**Q.** Which “survival rate (in words)” value (U87MG-tumor-bearing mice; 15-day treatment) does the source give for `COc1cccc2c1C(=O)c1c(O)c3c(c(O)c1C2=O)C[C@@](O)(C(=O)CO)C[C@@H]3O[C@H]1C[C@H](N)[C@H](O)[C@H](C)O1` [Dox, doxorubicin] here?
**A.** Its value is “lowest survival rate”.

**Q.** And the body weight (U87MG-tumor-bearing mice; 15-day treatment, dose 5mg/kg of Dox)?
**A.** The body weight was “continual decrease in body weight”.

**Q.** What about the “histopathology (H&E) toxicity in organs” value (U87MG-tumor-bearing mice; after the 15-day treatment) of the same molecule?
**A.** Its value is “obvious cardiotoxicity and hepatotoxicity”.

**Q.** For `CSCC[C@H](NC(=O)[C@H](CC(N)=O)NC(=O)[C@@H](CCCNC(=N)N)NC(=O)[C@H](Cc1c[nH]c2ccccc12)NC(=O)[C@@H](N)CCCNC(=N)N)C(=O)O` [RWrNM] (H-RW[dR]NM-OH), which Kd (αvβ3 integrin) is on record?
**A.** The Kd was 0.00861 ± 0.00135 µM.

**Q.** How did the “cell migration compared with the controls” value [1] turn out when `N=C(N)NCCC[C@@H]1NC(=O)[C@H](CCCCN)NC(=O)[C@@H](Cc2ccc(O)cc2)NC(=O)[C@H](CC(=O)O)NC(=O)CNC1=O` [c(RGDyK)] was run?
**A.** The value was “obvious decrease in cell migration”.

**Q.** What about the “levels of phosphorylated signalling proteins” value [2] of the same molecule?
**A.** The value was “decreased the levels of p-FAK, p-PI3K, and p-Ras proteins”.

**Q.** With `CC(=O)O[C@H]1C(=O)[C@@]2(C)[C@H]([C@H](OC(=O)c3ccccc3)[C@]3(O)C[C@H](OC(=O)[C@H](O)[C@@H](NC(=O)c4ccccc4)c4ccccc4)C(C)=C1C3(C)C)[C@]1(OC(C)=O)CO[C@@H]1C[C@@H]2O` [PTX] as the molecule, how does the “cell migration compared with the controls” value [1] read?
**A.** The value was “strong inhibition on cell migration”.

**Q.** With `N=C(N)NCCC[C@H](N)C(=O)N[C@@H](Cc1c[nH]c2ccccc12)C(=O)N[C@H](CCCNC(=N)N)C(=O)O` [RWr] (H-Arg-Trp-[dR]-OH) as the molecule, how does the Kd (αvβ3 integrin) read?
**A.** The Kd was 0.0336 ± 0.00456 µM.

**Q.** With `CCN(CC)CCNC(=O)c1c(C)[nH]c(/C=C2\C(=O)Nc3ccc(F)cc32)c1C` [Sunitinib] as the molecule, how does the “cell migration compared with the controls” value [1] read?
**A.** Its value is “strong inhibition on cell migration”.

From PMC5436510 (Theranostics, 2017)
